{"data": "Published values collected from several papers", "PFF0160c": "Dihydroorotate dehydrogenase (quinone), mitochondrial (PFF0160c, Plasmodium falciparum, UniProt Q08210)", "CNR1": "Cannabinoid receptor 1 (CNR1, Homo sapiens, UniProt P21554)", "TBXA2R": "Thromboxane A2 receptor (TBXA2R, Homo sapiens, UniProt P21731)", "note": "Lines come from different studies, so protocols differ."}
{"SMILES": "Cn1nc2c(=O)n(C3CC3)ncc2c1[C@](O)(c1ccc(C(F)(F)F)c(C#N)c1)C(F)(F)F", "target": "PFF0160c", "assay": "enzyme activity, inhibitor", "quantity": "IC50", "result": "25.1 nM"}
{"SMILES": "C=CCCCn1c(O)c(N=NC(=O)c2ccccc2)c2ccccc21", "target": "CNR1", "assay": "ligand displacement, radioligand", "setting": "cell membranes", "quantity": "Ki", "result": "1660 nM"}
{"SMILES": "COC(=O)c1cc(N(C)C(=O)c2ccn3ncc(-c4ccc(C(=O)O)cc4)c3c2)ccc1Cl", "target": "TBXA2R", "assay": "cell-free assay", "quantity": "IC50", "result": "> 30000 nM"}
{"SMILES": "Cc1c(Cc2ccc(C(F)(F)F)cc2)n[nH]c1C(=O)NC1CC1", "target": "PFF0160c", "assay": "enzyme activity, inhibitor", "quantity": "IC50", "result": "> 30000 nM"}
{"SMILES": "CNC(=O)c1ccc(-c2cnn3ccc(C(=O)N(C)c4ccc(Cl)c(C(=O)OC)c4)cc23)cc1", "target": "TBXA2R", "assay": "cell-free assay", "quantity": "IC50", "result": "> 30000 nM"}
{"SMILES": "CCCCCc1cc(O)c2c(c1)OC(C)(CCC=C(C)C)C=C2 (stereo not shown)", "target": "CNR1", "assay": "cell-free assay", "quantity": "Ki", "result": "> 1000 nM"}
{"SMILES": "O=C(N=Nc1c(O)n(CC2CCCCC2)c2ccccc12)c1ccccc1", "target": "CNR1", "assay": "ligand displacement, radioligand", "setting": "cell membranes", "quantity": "Ki", "result": "70.8 nM"}
{"SMILES": "CCn1cc(C)c2c([C@@H](N)c3ccc(C(F)(F)F)nc3)n(C)nc2c1=O", "target": "PFF0160c", "assay": "enzyme activity, inhibitor", "quantity": "IC50", "result": "1000 nM"}
{"SMILES": "CCC(CC)(NC(=O)c1ccc(C2CC2)c(Cc2ccc(F)cc2)n1)C(=O)NCCOCCOCCNC(=O)c1ccc2c(c1)C1(OC2=O)c2ccc(N(C)C)cc2[Si](C)(C)c2cc(N(C)C)ccc21", "target": "CNR1", "assay": "ligand displacement, radioligand", "setting": "cell membranes", "quantity": "Ki", "result": "462 nM"}
{"SMILES": "C=C/C=C/CCN1CCC(O)(c2cccc(Br)c2)C1 (stereo not shown)", "target": "5-hydroxytryptamine receptor 2A (HTR2A, Homo sapiens, UniProt P28223)", "assay": "calcium signal, antagonist", "quantity": "IC50", "result": "15900 nM"}
{"SMILES": "C=C1CC/C=C(\\C)CC[C@@H]2[C@@H]1CC2(C)C", "target": "CNR1", "assay": "ligand displacement, radioligand", "quantity": "Ki", "result": "> 10000 nM"}
{"SMILES": "O=C(N=Nc1c(O)n(CCCCCF)c2ccccc12)c1ccccc1", "target": "CNR1", "assay": "β-arrestin recruitment, agonist", "quantity": "EC50", "result": "1820 nM"}
{"SMILES": "CC[C@@](O)(c1cnc(C(F)(F)F)c(Cl)c1)c1c2ccn(C3CC3)c(=O)c2nn1C", "target": "PFF0160c", "assay": "enzyme activity, inhibitor", "quantity": "IC50", "result": "12.6 nM"}
